Rows were chosen to be rich in hits. Some 2.5% of all compounds tested hit in one or more screens of this group.
NS3 helicase inh: HCV NS3 helicase inhibition | AID 1800 | hit rate 0.56% among 290,000 | inhibition, % at 10.9 µM | NS3 helicase DNA unwinding, Cy5 molecular beacon fluorescence;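 active means inhibition above the mean of all tested compounds plus 3 SD, set per campaign, cut at about 35% in these data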;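 further: 0% = DMSO wells and 100% = thioflavine S control wells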
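Compound dosing – single dose, 10.9 µM nominal final, DMSO 0.8% final · System – NS3 helicase fragment of HCV · Buffer or medium – MOPS pH 6.5, MgCl2, DTT, Tween20, BSA · Signal – Cy5 beacon fluorescence read at start and 1 h · Also added – annealed dual-labelled DNA beacon duplex, ATP-started · Schedule – 1 h at 25 °C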
SUMO1 PPI mod: SUMO1-SIM interaction modulation | SUMO1 binding to a labelled peptide, TR-FRET, 1 h | hit rate 0.33% among 360,000 | P63165 | AID 602429 | inhibition, % at 20 µM; in the data active means inhibition above about 37%
UHRF1 MBD2 ctr: blocks human UHRF1 binding to methylated DNA. Q96T88. UHRF1 binding to methylated oligo, TR-FRET. inhibition, % at 4.4 µM. hit rate 0.75% among 370,000; in the data active means inhibition above about 21%;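 further: UHRF1 SRA domain binding a hemimethylated CpG hairpin DNA probe; 0% = median of test compound wells and 100% = reference inhibitor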
DNMT1 block: inhibitors of human DNMT1 | hit rate 0.83% among 360,000 | inhibition (reported as % activation of signal), % at 10 µM | P26358 | DNMT1 molecular beacon, Hinp1I cleavage, fluorescence; in the data active means inhibition above about 50%
DSG3 Ab inh: inhibitors of pemphigus antibody binding to human desmoglein-3 | hit rate 0.48% among 310,000 | P32926 | DSG3-coupled beads, scFv-anti-DSG3-GFP binding, flow cytometry; active compounds read low | binding (percent of control), % at 10 µM;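 active means binding more than 3 SD below its plate's average and above zero; inconclusive means below that plate limit but binding exactly zero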;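 further: hits lower antibody fragment binding to DSG3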
MBD2 inh: inhibitors of human MBD2 binding to methylated oligonucleotide. TR-FRET. inhibition, % at 4.4 µM. hit rate 0.31% among 370,000. AID 686964; in the data active means inhibition above about 13%
Active calls of the source: *; ? = inconclusive; . = no result given.

SMILES | NS3 helicase inh | SUMO1 PPI mod | UHRF1 MBD2 ctr | DNMT1 block | DSG3 Ab inh | MBD2 inh
Cc1c(C)n(Cc2ccccc2)c2ccc(C(=O)OCCCN(C)C)cc12 | -68 | 2 | 1 | -1 | 102 | -4
CC(C)c1cc(C(=O)N2CCCC(Nc3ccc(F)cc3)C2)nc(N)n1 (stereo not given) | 1 | 1 | -2 | 2 | 104 | -4
O=C1C(=O)c2cccnc2-c2ncccc21 | . | 39 | 12 | 112* | . | 13
CCCNS(=O)(=O)c1ccc(OCC(=O)Nc2ccc3c(c2)OCCO3)cc1 | -9 | -2 | 24* | 4 | 103 | 5
CCCc1nc2sc3c(SCC(=O)NCc4ccco4)ncnc3c2c2c1CCC2 | 27 | 7 | -2 | 91* | 98 | -6
Cc1onc(-c2c(F)cccc2Cl)c1C(=O)c1ccc(F)cc1 | 3 | 8 | 73* | 1 | 64* | -4
Cc1ccc2c(n1)sc1c(-c3ccc(Br)cc3)c(C#N)c(N)nc12 | 0 | 25 | -1 | 17 | 74* | 2
CCC(=O)OC1(C)C(=O)C2=COC(c3ccc(OC)cc3)=CC2=C(Br)C1=O (stereo not given) | . | 50* | 18 | -4 | 94 | 3
CCn1c(SCC(=O)Nc2ccc3c(c2)c2ccccc2n3CC)nnc1-c1ccco1 | 24 | 26 | 0 | 96* | 91 | -2
CN(C)CCNC(=O)c1cccc(-c2cnc3c(NC=O)cc(-c4cccs4)cn23)c1 | . | 51* | -3 | -5 | . | 0
COc1ccc(-c2cc(=O)oc3c(C)c(OC(C)C(C)=O)ccc23)cc1 (stereo not given) | -2 | -30 | 1 | -2 | 90 | -2
CC(=O)N1Cc2cc(C(=O)NCC(F)(F)F)nc(-c3cccc(-c4cccnc4)c3)c2[C@H]1CCO | . | 5 | -1 | . | . | -1
O=C(NCc1cc(C(F)(F)F)ccc1Cl)c1cccc2c1C(=O)c1ccc(N3CCCCC3)cc1S2(=O)=O | . | -24 | -1 | 32 | 129 | 4
O=C(CN(c1ccc(Cl)cc1)S(=O)(=O)c1ccc(Cl)c([N+](=O)[O-])c1)NCCc1ccc(F)cc1 | 2 | -1 | -1 | 6 | 45* | 6
COc1cc2c(cc1OC)C(C)N(C(=O)/C=C/c1cc(OC)c(OC)c(OC)c1)CC2 (stereo not given) | -8 | -5 | -1 | 0 | 82* | -6
O=C(c1cccs1)c1no[n+]([O-])c1C(=O)c1cccs1 | 11 | 13 | . | 64* | 107 | .
CN(Cc1ccccc1NS(=O)(=O)c1ccc(Cl)cc1)C1CCCCC1 | -13 | 0 | -1 | 0 | 119 | -6
O=C(CC1CCCC1)Nc1ccc2c(c1)CCC2 | 39* | 0 | 0 | 2 | 112 | 3
CC(=O)Nc1ccc(NC(=O)CSc2nccn2Cc2ccc(Cl)cc2)cc1 | -1 | 3 | 1 | 1 | 107 | -4
C=CCn1c(O)c(C2=c3ccccc3=NC2=O)s/c1=N/c1nccs1 | 34 | -6 | -1 | 10 | 81* | -1
CCOc1ccc(CCNC(=O)c2ccc(CS(=O)Cc3ccccc3Cl)o2)cc1 (stereo not given) | -4 | -5 | -5 | -1 | . | 0
COc1cc2ccccc2cc1C(=O)N(CCN(C)C)c1nc2c(OC)ccc(OC)c2s1 | -85 | -2 | -1 | -5 | . | -1
CCOc1ccc(S(=O)(=O)N2CCN(C(=O)c3ccccc3Cc3ccccc3)CC2)cc1 | . | 1 | -1 | -5 | 80* | -5
COc1cccc(NC(=O)Cn2c3ccccc3c3nc4n(c(=O)c32)CCCS4)c1 | -11 | -9 | 2 | -3 | 103 | 6
O=C(CN1CCCc2ccccc21)Nc1ccccc1[N+](=O)[O-] | 2 | -19 | 3 | 1 | . | -4
SMILES | NS3 helicase inh | SUMO1 PPI mod | UHRF1 MBD2 ctr | DNMT1 block | DSG3 Ab inh | MBD2 inh
Cc1ccc(S(=O)(=O)Nc2ccc3c(c2)C(=O)N([C@@H](C)CO)C[C@@H](C)[C@@H](CN(C)S(=O)(=O)c2ccccc2)OCCCC[C@H](C)O3)cc1 | . | 43* | 1 | -13 | . | 2
CN(C)c1ccc(C=Cc2nccc3ccccc23)cc1 | . | -63 | -22 | 69* | . | -11
CCOc1cc(N2CCOCC2)c(OCC)cc1NC(=O)C(C)C | -9 | 2 | 0 | 0 | 102 | 2
COC(=O)NCc1ccc2c(c1)OCO2 | 1 | -2 | -2 | 0 | . | -1
Cc1ccccc1NC(=O)Cc1nnc(SCC(=O)NC2CCCC2)n1C | -2 | 1 | 0 | -1 | 88* | 1
NC(=S)N/N=C/c1cc([N+](=O)[O-])ccc1Cl | 4 | -18 | 3 | 1 | 103 | -3
C/C(=N/NC(=O)C1CC1(c1ccccc1)c1ccccc1)c1cccs1 (stereo not given) | 5 | -1 | -4 | 0 | 107 | -1
COC(=O)c1ccc2nc(-c3ccccc3)c(Cc3cccc(Cl)c3)n2c1 | . | . | 15 | . | . | 8
CCCCNc1ccc2c3c(cccc13)C(=O)N(CCCC)C2=O | -15 | -74 | -19 | 61* | . | -5
O=C(Nc1nccs1)c1cn(-c2ccccc2)nc1-c1ccncc1 | 2 | 44* | -3 | -1 | 86 | 2
Cn1nccc1C(=O)N1CCCC(C(=O)c2ccc(C(F)(F)F)cc2)C1 (stereo not given) | 6 | 1 | 1 | 3 | . | -4
COc1ccc(NC(=O)CN(C)S(=O)(=O)c2ccc(Br)s2)cc1 | 5 | 5 | 2 | 1 | -22* | 0
COC/C=C/C1=CC2=CC(=O)C(C)(OC(=O)C3CCCC3)C(=O)C2=CO1 (stereo not given) | . | 22 | 29* | 13 | 97 | 5
COc1ccccc1Cc1c(C(C)(C)C)nc2c(C)cc(Br)cn12 | . | . | 23* | . | . | 2
CCOc1ccccc1NC(=O)CN1C(=O)COc2ccccc21 | 2 | 9 | -1 | -1 | 118 | 1
CCOC(=O)C1=C[C@@H](C(C)(C)C)N(S(=O)(=O)c2ccc(C)cc2)[C@H]1c1ccc(C#N)cc1 | . | 4 | -1 | -5 | . | -3
Cc1nn2cnnc2c(C)c1Cc1c(F)cccc1Cl | 14 | -1 | 1 | 1 | 102 | 0
COc1ccc(C(=O)NC(=S)Nc2cccc3ncccc23)cc1[N+](=O)[O-] | -14 | 56* | -8 | -9 | 116 | -3
c1ccc(-c2nnc3n2N=C(c2ccc4ccccc4c2)CS3)nc1 | . | . | -3 | . | . | 0
O=C1c2ccccc2C(=O)N1CCCN1C(=O)c2ccccc2C1=O | . | -10 | -3 | 3 | -1.0* | 2
O=C1NC[C@@H](Cc2ccc(O)cc2)N(CCc2cc(C(F)(F)F)cc(C(F)(F)F)c2)C1=O | . | 67* | 0 | . | . | -7
C=CCN(CC=C)S(=O)(=O)c1ccc(NC(=S)NC(=O)/C=C/c2ccccc2)cc1 | -3 | 63* | 0 | 3 | . | -5

Bioassay records from PubChem BioAssay.
